Screening results from PubChem.
In the library only some 11% were active in any assay of this set; here they are far more common.
M1 antagonist: antagonists of rat M1 muscarinic receptor. CHO-M1 cells, Fluo-4 calcium, ACh EC80 antagonist mode; hits give low values. B-score at 10 µM. hit rate 3.4% among 64,000;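 active = calcium fluorescence response, raw or row-and-column corrected B-score, differing from the plate sample mean either way at a set confidence level, mostly lower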
TNAP act mid DEA: activators of human TNAP at intermediate phosphate acceptor | P05186 | purified TNAP, CDP-star luminescence, 100 mM DEA, 30 min; hits give high values; scale: 0 levamisole-inhibited, 1 vehicle-only enzyme | activation factor at 20 µM | 64,000 tested, under 10 active;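 active = activation factor of at least 2 at 20 µM, relative to controls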
S1P3 agonist: agonists of human S1P3 receptor. AID 373. hit rate 0.1% among 60,000. Q99500. activation, % at 4.5 µM. S1P3 NFAT-BLA reporter cells, agonism, FRET ratio; relative to 1 µM S1P, basal subtracted;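 active = activation above the screen-wide mean plus 3 SD, cut at about 4.5% in these data, passing the limit was not always enough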
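Benchmarks: high control 1 µM S1P / System: stable CHO line with human S1P3, Gα16, NFAT-BLA reporter / Dosing: single compound concentration, 4.5 µM final / Timing: 4 h compound at 37 °C, 2 h substrate at RT / Measured by: FRET β-lactamase substrate fluorescence, excitation 405 nm, 460/535 nm emission ratio, background-subtracted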
S1P1 ag pot: activates or potentiates agonism at human S1P1 receptor | P21453 | S1P1 CRE-bla cells, forskolin, beta-lactamase FRET, potentiator mode; S1P1 agonist co-added at EC20, 2 nM; 100% = saturating reference agonist, 0% = basal | activation, % at 9.5 µM | hit rate 0.57% among 56,000;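 active = activation above a cutoff set at the mean activation of all tested compounds plus 3 SD, cut at about 54% in these data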;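 note: forskolin at 4 µM as EC80 and the EC20 agonist is SEW2871; 100% = SEW2871 at its EC100 plus forskolin at EC80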
M1 ag: activates the M1 muscarinic receptor | CHO-M1 cells, Fluo-4 calcium fluorescence, agonist mode; hits give high values | AID 626 | hit rate 3% among 64,000 | B-score at 10 µM;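 active = fluorescence rise, raw or as B-score row- and column-corrected plate score, outside the 99.7% band of its plate's samples, either direction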
D1 allo mod: D1 dopamine receptor (human) allosteric modulation | P21728 | HEK293 D1, CRE-luciferase, dopamine EC30 potentiation; actives deviate in either direction | B-score at 10 µM | hit rate 5.9% among 58,000;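 active = luminescence count or its row- and column-corrected plate score outside the 99.7% band of the plate's sample wells, on either side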
Target sequence (P21728 whole entry, looked up): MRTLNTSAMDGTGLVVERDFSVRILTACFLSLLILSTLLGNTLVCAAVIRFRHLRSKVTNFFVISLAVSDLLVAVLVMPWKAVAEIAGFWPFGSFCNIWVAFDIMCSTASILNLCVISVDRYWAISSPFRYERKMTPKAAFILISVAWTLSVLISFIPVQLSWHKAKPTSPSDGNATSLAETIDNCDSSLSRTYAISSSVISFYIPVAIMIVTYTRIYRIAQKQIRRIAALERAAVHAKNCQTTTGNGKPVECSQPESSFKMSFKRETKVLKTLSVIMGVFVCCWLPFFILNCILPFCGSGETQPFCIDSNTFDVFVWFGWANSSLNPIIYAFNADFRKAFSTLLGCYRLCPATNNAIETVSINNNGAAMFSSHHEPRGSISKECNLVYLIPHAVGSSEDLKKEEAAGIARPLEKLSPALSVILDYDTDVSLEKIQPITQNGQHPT
D1 mod confirm: D1 receptor (human) allosteric modulation, confirmed. hit rate 88% among 2,200. shares compounds with D1 allo mod. luminescence at 10 µM. HEK293 D1 CRE-luciferase, dopamine EC30 potentiation; hits give high values. AID 642;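 active = luminescence in either of two replicates above the same-plate mean plus 3 SD of the low-dose dopamine control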
D1 ag no DA: D1 (human) signaling in absence of dopamine; shares compounds with D1 allo mod; HEK293 D1 CRE-luciferase, luminescence, no dopamine; hits give high values; luminescence at 10 µM; hit rate 0.8% among 1,900; in the data active = luminescence above about 3900
Isoprot counter: isoproterenol response counter-screen activity for D1 modulators; shares compounds with D1 allo mod; HEK293 D1 CRE-luciferase, isoproterenol EC30 counter-screen; hits give high values; luminescence at 10 µM; hit rate 63% among 2,200; AID 647;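 active = luminescence in either replicate above plate mean of wells with a partly effective reference agonist dose plus 3 SD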;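 note: isoproterenol raises cAMP through native beta-adrenoceptor Gs so signal bypasses D1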
An asterisk follows results filed as active; x = not tested or not shown.

SMILES | M1 antagonist | TNAP act mid DEA | S1P3 agonist | S1P1 ag pot | M1 ag | D1 allo mod | D1 mod confirm | D1 ag no DA | Isoprot counter
CCS(=O)(=O)c1nc2ccccc2n1Cc1ccccc1Cl | -0.48 | 0.9 | -1 | -12 | -0.22 | 16* | 16608* | 1152 | 3788*
CCc1nc2scc(-c3ccccc3)c2c(=O)n1N | -0.0047 | 0.9 | x | x | -0.17 | 6.6* | 14056* | 1596 | 3780*
O=C(CSc1ccc(-c2ccc(F)cc2)nn1)N1CCCCC1 | -0.093 | 0.9 | -1 | 2 | 0.74 | -2.9 | x | x | x
CC(C)Oc1ccc2c3c(c(=O)oc2c1)CCC3 | -0.37 | 0.9 | -1 | -11 | -0.065 | 5.8* | 11556* | 1968 | 3192*
COc1ccc(N2CCN(S(=O)(=O)c3cccs3)CC2)cc1 | 0.63 | 1 | 0 | x | -0.44 | 5* | 9608* | 1628 | 2904
C=CCn1c(SCC#N)nc2c(c1=O)C(C)(C)Cc1ccccc1-2 | -0.39 | 0.8 | -1 | -18 | 1 | 0.57 | x | x | x
CCSc1ncc(Cl)c(C(=O)Nc2ccc(S(=O)(=O)Nc3onc(C)c3C)cc2)n1 | 0 | 1 | -1 | x | 0.82 | 5.6* | 11540* | 1528 | 2632
Cc1cc(C)n2nc(SCC(=O)NCc3ccco3)nc2n1 | 0.78 | 0.9 | x | x | -0.71 | -0.74 | x | x | x
CCc1nc(N2CCCCC2)c2oc3ccccc3c2n1 | -0.15 | 0.9 | -1 | -7 | 1.3 | 6.3* | 6440* | 1852 | 2916
COC(=O)C1CCN(C(=O)c2sc3nc(-c4ccc(F)cc4)cn3c2C)CC1 | 0.0063 | 0.9 | 0 | 9 | -1.2 | 1.7 | x | x | x
O=C(CC(=O)Nc1ccccn1)Nc1ccccn1 | 0.075 | 0.9 | -1 | -7 | 0.053 | 0.1 | x | x | x
CCOC(=O)c1oc2ccccc2c1NC(=O)c1cccc(OC)c1OC | -0.041 | 0.9 | 0 | -52 | 0.61 | 16* | 20936* | 1800 | 4908*
CCOc1ccccc1C(=O)N1CCN=C1SCc1cccnc1 | -0.41 | 0.9 | -1 | 16 | -0.58 | -0.72 | x | x | x
CNc1nc(NC)nc(-n2c(C(F)(F)F)nc3ccccc32)n1 | 0.1 | 1 | -1 | x | 1.3 | 8* | 18112* | 1496 | 3740*
COC(=O)c1sccc1NC(=O)c1ccncc1 | 0.41 | 0.8 | 0 | x | -0.88 | 11* | 14580* | 1608 | 4076*
COc1ccc(C/C(O)=C(\C#N)c2nc3ccccc3s2)cc1 | -0.38 | 0.9 | x | x | -1.3 | -1.3 | x | x | x
CCOc1ccccc1-n1c(SCC(=O)Nc2ccc(CC)cc2)nc2n[nH]c(C)c2c1=N | -0.32 | x | 4 | -33 | -0.66 | 2* | 7472 | 1852 | 2672
C=CCSc1nc2ccccc2n1Cc1nnc(-c2cccs2)o1 | -1.2 | 1 | 0 | 12 | -1.1 | 1.7 | x | x | x
Cc1ccc(S(=O)(=O)N(Cc2cc3cc4c(cc3[nH]c2=O)OCCO4)CC2CCCO2)cc1 (stereo not given) | 0.2 | 0.9 | 0 | -5 | -0.51 | 0.93 | x | x | x
CCOC(=O)c1cccc(NC(=O)CCc2nc(-c3ccc(C)cc3)no2)c1 | -0.33 | 1 | -1 | -17 | 0.47 | -0.085 | x | x | x
CCOc1ccc(NC(=O)C2CC(=O)N(C(C)C)C2)cc1 (stereo not given) | -1 | 0.9 | 0 | -8 | 0.69 | 0.055 | x | x | x
c1ccc2c(c1)nc(NCC1CCCO1)c1nnnn12 (stereo not given) | -0.46 | 0.9 | -1 | -2 | -0.73 | 2.9* | 9992* | 1484 | 3124
